Here are results for two compounds from ChEMBL document CHEMBL1165965, “Synthesis and structure-activity relationships of 1,2,3,4-tetrahydropyrido[2,3-b]pyrazines as potent and selective inhibitors of the anaplastic lymphoma kinase” (Bioorg Med Chem, 2010).

The term inhibition denotes the drop in the measured response relative to a control, in per cent. Low values mean little suppression, high ones strong suppression.

The target in experiment [1] is MAP/microtubule affinity-regulating kinase 3 (Homo sapiens) (UniProt P27448). Nature of the experiment: Inhibition of MARK3 at 1 uM. The procedure, abridged:
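Kinase-panel screen using KINOMEscan technology, with 250–400 kinases per panel. Each compound was tested at a single concentration, and inhibition of each kinase was recorded. Selectivity was summarised as S(90), the fraction of kinases inhibited by more than 90%.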

Experiment [2] has as its target Death-associated protein kinase 3 (Homo sapiens) (UniProt O43293). The experiment in a line: Inhibition of DAPK3 at 1 uM. In short, it runs like this:
(§1)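 Single-concentration screen using Ambit Bioscience KINOMEscan technology across a panel of 250–400 kinases. Per-kinase inhibition from this screen was summarized as S(90), the fraction of kinases inhibited by more than 90%.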

The target in experiment [3] is Serine/threonine-protein kinase 32C (Homo sapiens) (UniProt Q86UX6). The experiment in a line: Inhibition of YANK3 at 1 uM.
In experiment [4] the test system is eIF-2-alpha kinase GCN2 (Homo sapiens), Q9P2K8 [S808G]. The experiment in a line: Inhibition of GCN2 domian 2 S808G mutant at 1 uM. The procedure, abridged:
(§2)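 Single-concentration screen on the Ambit KINOMEscan platform, run against a panel of 250–400 kinases. Per-kinase inhibition was also summarized as S(90), the fraction of kinases inhibited by more than 90%.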

Experiment [5] has as its target Citron Rho-interacting kinase (Homo sapiens) (UniProt O14578). Nature of the experiment: Inhibition of CIT at 1 uM.
Experiment [6] addresses Epidermal growth factor receptor (Homo sapiens) (UniProt P00533). The experiment in a line: Inhibition of EGFR at 1 uM. In short, it runs like this: as §1
Experiment [7] has as its target Ribosomal protein S6 kinase alpha-2 (Homo sapiens) (UniProt Q15349). The experiment in a line: Inhibition of RPS6KA2 C-terminal domain2 at 1 uM.
The target in experiment [8] is Ephrin type-A receptor 4 (Homo sapiens) (UniProt P54764). Nature of the experiment: Inhibition of EPHA4 at 1 uM. In short, it runs like this: as §1
Ephrin type-A receptor 4 (Homo sapiens), sequence (P54764 whole entry): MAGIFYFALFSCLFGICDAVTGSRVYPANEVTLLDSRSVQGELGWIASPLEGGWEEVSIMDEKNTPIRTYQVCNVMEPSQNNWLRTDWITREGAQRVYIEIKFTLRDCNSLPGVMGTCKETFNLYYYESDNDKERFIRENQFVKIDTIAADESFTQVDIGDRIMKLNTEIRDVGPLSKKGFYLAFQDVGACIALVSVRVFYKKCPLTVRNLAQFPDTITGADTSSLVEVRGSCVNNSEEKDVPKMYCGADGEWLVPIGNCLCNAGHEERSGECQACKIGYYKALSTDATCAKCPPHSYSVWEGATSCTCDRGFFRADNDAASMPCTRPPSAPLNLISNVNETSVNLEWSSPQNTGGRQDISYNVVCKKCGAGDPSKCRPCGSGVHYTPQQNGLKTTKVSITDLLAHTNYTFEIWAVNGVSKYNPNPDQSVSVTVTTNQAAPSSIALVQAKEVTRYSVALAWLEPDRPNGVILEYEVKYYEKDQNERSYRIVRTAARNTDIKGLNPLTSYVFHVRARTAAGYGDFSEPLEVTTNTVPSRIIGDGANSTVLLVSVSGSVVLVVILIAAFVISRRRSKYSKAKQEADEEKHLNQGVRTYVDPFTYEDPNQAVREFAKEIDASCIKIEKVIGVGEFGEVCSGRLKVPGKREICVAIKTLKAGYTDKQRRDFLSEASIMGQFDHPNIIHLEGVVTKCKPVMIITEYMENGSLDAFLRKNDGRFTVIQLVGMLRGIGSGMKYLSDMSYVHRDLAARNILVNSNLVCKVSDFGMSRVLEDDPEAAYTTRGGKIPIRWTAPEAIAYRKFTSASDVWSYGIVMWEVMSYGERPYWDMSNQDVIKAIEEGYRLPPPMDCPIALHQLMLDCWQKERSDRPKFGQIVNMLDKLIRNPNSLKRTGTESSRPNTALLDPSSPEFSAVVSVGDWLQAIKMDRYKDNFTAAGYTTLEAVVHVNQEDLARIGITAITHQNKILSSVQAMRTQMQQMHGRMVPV
Experiment [9] has as its target Serine/threonine-protein kinase PLK3 (Homo sapiens) (UniProt Q9H4B4). Nature of the experiment: Inhibition of PLK3 at 1 uM.
The target of experiment [10] is Cyclin-dependent kinase 3 (Homo sapiens) (UniProt Q00526). The experiment in a line: Inhibition of CDK3 at 1 uM.
Cyclin-dependent kinase 3 (Homo sapiens), sequence (Q00526 whole entry, looked up, canonical isoform): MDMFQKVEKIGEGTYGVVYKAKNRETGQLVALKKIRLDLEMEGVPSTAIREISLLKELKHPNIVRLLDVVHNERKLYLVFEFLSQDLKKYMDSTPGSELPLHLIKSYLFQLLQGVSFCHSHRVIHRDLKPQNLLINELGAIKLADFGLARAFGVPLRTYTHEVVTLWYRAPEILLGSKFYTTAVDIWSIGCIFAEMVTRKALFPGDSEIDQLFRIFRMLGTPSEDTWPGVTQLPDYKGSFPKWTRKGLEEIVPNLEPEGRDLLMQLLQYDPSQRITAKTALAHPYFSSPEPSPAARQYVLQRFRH
The target of experiment [11] is Phosphatidylinositol 4,5-bisphosphate 3-kinase catalytic subunit alpha isoform (Homo sapiens) (UniProt P42336). Nature of the experiment: Inhibition of PIK3CA at 1 uM.
Phosphatidylinositol 4,5-bisphosphate 3-kinase catalytic subunit alpha isoform (Homo sapiens), sequence (P42336 whole entry, the tested form may be a part, canonical isoform): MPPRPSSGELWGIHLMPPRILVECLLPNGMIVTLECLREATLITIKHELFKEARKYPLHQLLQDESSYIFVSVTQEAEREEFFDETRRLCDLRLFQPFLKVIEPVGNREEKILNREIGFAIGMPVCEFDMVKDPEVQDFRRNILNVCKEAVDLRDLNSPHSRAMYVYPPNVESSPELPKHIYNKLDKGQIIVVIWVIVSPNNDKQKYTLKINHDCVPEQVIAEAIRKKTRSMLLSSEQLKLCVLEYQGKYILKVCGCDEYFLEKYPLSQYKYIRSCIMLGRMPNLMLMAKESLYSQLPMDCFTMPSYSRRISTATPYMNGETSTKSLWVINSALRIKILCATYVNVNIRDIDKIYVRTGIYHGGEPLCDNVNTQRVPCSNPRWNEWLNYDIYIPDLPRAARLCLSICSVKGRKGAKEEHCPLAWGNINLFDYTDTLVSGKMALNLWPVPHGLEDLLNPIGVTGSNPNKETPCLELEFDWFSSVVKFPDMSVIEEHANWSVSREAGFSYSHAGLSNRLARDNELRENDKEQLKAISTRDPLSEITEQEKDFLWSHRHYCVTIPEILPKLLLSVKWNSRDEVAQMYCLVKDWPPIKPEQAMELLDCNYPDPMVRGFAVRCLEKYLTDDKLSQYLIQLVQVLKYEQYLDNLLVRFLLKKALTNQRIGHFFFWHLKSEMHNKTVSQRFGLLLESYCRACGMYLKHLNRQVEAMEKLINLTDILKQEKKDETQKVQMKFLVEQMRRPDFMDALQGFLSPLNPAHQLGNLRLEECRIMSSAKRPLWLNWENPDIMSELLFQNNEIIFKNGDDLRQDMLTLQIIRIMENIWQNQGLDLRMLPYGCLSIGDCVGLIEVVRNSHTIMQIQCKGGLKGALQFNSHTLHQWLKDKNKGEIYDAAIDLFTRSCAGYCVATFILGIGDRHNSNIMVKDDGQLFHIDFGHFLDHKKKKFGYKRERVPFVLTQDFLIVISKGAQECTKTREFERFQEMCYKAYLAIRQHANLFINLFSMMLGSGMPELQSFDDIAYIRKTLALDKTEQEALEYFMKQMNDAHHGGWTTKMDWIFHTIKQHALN
In experiment [12] the target is Ribosomal protein S6 kinase alpha-5 (Homo sapiens) (UniProt O75582). The experiment in a line: Inhibition of RPS6KA5 N-terminal domain1 at 1 uM.
Experiment [13] addresses Homeodomain-interacting protein kinase 1 (Homo sapiens) (UniProt Q86Z02). Nature of the experiment: Inhibition of HIPK1 at 1 uM. In short, it runs like this:
as §2

For experiment [14], the system named is Serine/threonine-protein kinase B-raf (Homo sapiens), P15056 [V600E]. Nature of the experiment: Inhibition of BRAF V600E mutant at 1 uM. In short, it runs like this: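 Ambit KINOMEscan screen at a single concentration across a 250–400 kinase panel, recorded as percent inhibition. Selectivity was expressed as S(90), the fraction of kinases inhibited >90%.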

In experiment [15] the target is Dual specificity testis-specific protein kinase 1 (Homo sapiens) (UniProt Q15569). The experiment in a line: Inhibition of TESK1 at 1 uM.
Experiment [16] concerns the target T1, Serine/threonine-protein kinase Nek5 (Homo sapiens) (UniProt Q6P3R8).
T1 sequence (whole entry): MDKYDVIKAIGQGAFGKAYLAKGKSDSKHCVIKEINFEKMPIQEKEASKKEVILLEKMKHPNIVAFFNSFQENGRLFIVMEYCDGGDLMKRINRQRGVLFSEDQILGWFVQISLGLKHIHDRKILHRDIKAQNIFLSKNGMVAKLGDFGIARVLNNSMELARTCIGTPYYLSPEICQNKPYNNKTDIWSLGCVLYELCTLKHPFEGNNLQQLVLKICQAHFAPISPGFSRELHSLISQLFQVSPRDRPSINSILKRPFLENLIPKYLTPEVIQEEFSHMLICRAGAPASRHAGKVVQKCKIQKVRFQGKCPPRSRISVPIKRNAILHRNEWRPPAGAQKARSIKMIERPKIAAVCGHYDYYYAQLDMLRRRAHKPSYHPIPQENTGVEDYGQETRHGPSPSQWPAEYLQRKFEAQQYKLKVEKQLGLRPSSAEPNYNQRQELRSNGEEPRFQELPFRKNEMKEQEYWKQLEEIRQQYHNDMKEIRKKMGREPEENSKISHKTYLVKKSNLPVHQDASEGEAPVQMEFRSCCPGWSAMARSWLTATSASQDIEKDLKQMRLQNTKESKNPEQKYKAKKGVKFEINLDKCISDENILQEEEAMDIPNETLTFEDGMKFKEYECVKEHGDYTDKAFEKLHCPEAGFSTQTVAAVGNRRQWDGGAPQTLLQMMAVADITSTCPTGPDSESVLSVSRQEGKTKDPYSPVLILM
The experiment in a line: Inhibition of NEK5 at 1 uM.

The target in experiment [17] is T2, Mitogen-activated protein kinase 15 (Homo sapiens) (UniProt Q8TD08).
T2 sequence (whole entry): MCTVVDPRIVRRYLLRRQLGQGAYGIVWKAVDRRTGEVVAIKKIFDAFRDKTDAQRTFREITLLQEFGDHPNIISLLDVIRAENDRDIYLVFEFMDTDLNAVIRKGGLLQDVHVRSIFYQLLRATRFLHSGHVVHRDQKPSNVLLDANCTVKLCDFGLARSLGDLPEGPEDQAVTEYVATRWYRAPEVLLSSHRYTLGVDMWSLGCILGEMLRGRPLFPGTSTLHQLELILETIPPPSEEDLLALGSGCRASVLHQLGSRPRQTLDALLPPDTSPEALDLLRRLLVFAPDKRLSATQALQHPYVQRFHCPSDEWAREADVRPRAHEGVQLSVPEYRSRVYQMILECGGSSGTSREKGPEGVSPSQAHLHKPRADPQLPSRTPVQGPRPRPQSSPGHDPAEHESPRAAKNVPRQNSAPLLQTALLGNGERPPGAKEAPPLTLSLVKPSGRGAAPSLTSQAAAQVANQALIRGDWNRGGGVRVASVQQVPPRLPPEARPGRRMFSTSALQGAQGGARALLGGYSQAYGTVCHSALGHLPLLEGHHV
Nature of the experiment: Inhibition of ERK8 at 1 uM.

Experiment [18] addresses Tyrosine-protein kinase CSK (Homo sapiens) (UniProt P41240). Nature of the experiment: Inhibition of CSK at 1 uM. In short, it runs like this:
as §1

Experiment [19] concerns the target Phosphatidylinositol 4-phosphate 3-kinase C2 domain-containing subunit beta (Homo sapiens) (UniProt O00750). Nature of the experiment: Inhibition of PIK3C2B at 1 uM.

Homeodomain-interacting protein kinase 1 (Homo sapiens), sequence (Q86Z02 whole entry, looked up): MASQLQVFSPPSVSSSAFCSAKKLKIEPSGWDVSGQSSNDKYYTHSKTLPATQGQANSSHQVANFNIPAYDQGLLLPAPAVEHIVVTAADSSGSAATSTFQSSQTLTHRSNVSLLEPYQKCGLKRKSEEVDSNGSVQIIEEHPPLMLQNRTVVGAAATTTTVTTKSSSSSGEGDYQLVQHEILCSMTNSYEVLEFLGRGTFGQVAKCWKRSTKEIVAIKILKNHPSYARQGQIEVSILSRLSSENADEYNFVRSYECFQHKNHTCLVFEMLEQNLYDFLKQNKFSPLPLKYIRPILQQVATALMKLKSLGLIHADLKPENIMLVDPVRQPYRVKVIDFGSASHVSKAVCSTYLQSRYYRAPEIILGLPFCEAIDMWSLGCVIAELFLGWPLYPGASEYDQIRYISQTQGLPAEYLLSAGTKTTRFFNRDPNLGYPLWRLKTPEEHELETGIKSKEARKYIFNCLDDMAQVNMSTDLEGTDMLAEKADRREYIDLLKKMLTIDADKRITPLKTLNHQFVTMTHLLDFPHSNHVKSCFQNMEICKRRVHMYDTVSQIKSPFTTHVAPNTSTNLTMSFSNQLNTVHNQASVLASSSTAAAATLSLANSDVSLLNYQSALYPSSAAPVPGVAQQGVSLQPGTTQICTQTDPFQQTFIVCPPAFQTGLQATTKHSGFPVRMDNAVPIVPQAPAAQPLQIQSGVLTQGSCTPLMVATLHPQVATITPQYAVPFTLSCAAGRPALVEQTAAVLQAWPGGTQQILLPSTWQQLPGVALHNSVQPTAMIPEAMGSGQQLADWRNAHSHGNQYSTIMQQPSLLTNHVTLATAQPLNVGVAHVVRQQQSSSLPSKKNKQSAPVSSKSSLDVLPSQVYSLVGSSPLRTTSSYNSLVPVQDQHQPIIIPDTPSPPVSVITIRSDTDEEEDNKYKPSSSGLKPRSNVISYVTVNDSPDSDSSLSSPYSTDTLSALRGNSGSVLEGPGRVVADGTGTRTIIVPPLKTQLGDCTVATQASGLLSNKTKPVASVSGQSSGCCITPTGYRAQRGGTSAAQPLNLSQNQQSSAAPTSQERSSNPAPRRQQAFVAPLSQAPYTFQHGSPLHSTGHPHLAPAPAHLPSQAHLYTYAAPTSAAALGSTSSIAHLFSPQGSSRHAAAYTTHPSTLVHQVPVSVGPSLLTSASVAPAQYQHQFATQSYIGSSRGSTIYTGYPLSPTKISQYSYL
Death-associated protein kinase 3 (Homo sapiens), sequence (O43293 whole entry, looked up): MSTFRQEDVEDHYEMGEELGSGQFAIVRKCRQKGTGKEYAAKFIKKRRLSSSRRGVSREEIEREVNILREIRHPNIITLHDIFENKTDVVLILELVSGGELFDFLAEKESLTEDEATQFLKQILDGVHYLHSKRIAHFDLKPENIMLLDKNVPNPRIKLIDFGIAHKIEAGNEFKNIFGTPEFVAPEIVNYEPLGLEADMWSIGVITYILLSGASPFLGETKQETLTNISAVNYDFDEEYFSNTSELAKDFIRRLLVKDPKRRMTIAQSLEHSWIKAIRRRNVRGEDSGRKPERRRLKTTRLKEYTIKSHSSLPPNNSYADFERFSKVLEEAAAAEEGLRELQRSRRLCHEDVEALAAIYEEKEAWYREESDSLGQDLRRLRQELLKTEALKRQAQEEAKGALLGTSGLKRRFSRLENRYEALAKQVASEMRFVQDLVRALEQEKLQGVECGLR
Ribosomal protein S6 kinase alpha-2 (Homo sapiens), sequence (Q15349 whole entry, the tested form may be a part): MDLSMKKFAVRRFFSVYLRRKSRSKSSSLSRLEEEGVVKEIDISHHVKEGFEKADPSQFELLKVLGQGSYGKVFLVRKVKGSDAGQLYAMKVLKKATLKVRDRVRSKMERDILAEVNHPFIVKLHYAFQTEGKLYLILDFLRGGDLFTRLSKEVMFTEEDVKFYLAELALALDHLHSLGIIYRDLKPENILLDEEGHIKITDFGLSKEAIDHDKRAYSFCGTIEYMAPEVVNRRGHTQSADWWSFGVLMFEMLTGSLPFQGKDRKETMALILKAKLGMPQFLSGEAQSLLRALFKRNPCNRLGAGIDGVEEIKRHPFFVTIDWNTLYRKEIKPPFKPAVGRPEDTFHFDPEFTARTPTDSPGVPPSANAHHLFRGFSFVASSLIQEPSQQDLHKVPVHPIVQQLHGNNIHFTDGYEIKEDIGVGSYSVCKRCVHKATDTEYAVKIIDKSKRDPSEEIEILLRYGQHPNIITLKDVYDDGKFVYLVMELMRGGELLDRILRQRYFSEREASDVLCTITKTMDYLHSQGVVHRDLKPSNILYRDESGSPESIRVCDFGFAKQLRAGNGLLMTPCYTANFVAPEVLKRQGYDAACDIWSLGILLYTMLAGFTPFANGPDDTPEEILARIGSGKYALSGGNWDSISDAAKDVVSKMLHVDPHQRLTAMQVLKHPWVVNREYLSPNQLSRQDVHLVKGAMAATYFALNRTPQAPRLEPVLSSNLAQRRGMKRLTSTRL

For `CC(=O)N1CCN(c2cc(-c3cnc4c(c3)N(Cc3cc(Cl)ccc3C(F)(F)F)CCN4)ccn2)CC1`, the inhibition in [1], in [2], in experiment [3], in experiment [4], in [5] and in experiment [6] was below 50% in each case. Moreover, the inhibition in [7], in experiment [8], in experiment [9], in experiment [10], in [11] and in experiment [12] was below 50% throughout. For the same compound, the inhibition in [13], in experiment [14], in experiment [15], in experiment [16], in [17] and in experiment [18] was below 50% in each case. This compound yielded an inhibition in experiment [19] below 50%.

Take `CN1CCN(c2ccc(-c3cnc4c(c3)N(Cc3cc(F)ccc3F)CCN4)cn2)CC1`: the inhibition in experiment [1], in experiment [2], in experiment [3], in experiment [4], in experiment [5] and in experiment [6] was below 50% in each case. The inhibition in [7], in [8], in experiment [9], in experiment [10], in experiment [11] and in experiment [12] was below 50% in each case. Also, the inhibition in experiment [13] was 72.2%; in experiment [14], below 50%; in [15], below 50%; in experiment [16] it was below 50%; in [17] it was below 50%; in experiment [18], below 50%. Also, in experiment [19], the inhibition was below 50%.
